# Source: ChEMBL document CHEMBL2203159, “Synthesis and structure-activity relationships of fibrate-based analogues inside PPARs” (Bioorg Med Chem Lett, 2012)
# Legend:
# [1] = molecular target: T1, Peroxisome proliferator-activated receptor alpha (Homo sapiens) (UniProt Q07869); assay: Transactivation of human GAL4-fused PPARalpha ligand binding domain transfected in HEK293 cells at 150 uM after 18 hrs by dual luciferase reporter gene assay relative to clofibric acid; format: cell-based
# T1 sequence (whole entry): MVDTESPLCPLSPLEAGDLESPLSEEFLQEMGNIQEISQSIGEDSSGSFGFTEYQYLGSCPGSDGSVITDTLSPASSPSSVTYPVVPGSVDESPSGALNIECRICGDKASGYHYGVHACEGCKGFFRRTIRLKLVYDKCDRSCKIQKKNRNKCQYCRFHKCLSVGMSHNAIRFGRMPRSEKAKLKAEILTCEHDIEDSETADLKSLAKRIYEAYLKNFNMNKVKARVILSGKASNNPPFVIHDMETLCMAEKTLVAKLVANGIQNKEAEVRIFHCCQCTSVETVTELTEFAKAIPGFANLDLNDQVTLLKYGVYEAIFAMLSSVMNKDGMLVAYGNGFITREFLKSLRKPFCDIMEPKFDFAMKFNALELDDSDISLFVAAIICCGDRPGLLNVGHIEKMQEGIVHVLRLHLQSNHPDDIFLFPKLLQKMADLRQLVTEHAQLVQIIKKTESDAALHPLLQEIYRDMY
# In short: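 This is a GAL4–PPAR transactivation assay in HEK293 cells with a GAL4-responsive luciferase reporter, run in at least two separate experiments. Efficacy is the percentage of the maximum fold induction obtained with the reference agonist clofibric acid. Results are given ± SEM.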
# [2] = molecular target: T2, Peroxisome proliferator-activated receptor alpha (Homo sapiens, UniProt Q07869); assay: Transactivation of human GAL4-fused PPARalpha ligand binding domain transfected in HEK293 cells after 18 hrs by dual luciferase reporter gene assay; format: cell-based
# T2 sequence (Q07869 whole entry): T1 sequence (whole entry)
# In short: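 HEK293 cells carried a GAL4–PPAR chimera and a GAL4-responsive luciferase reporter in a transactivation assay. Compounds were tested at 1 to 150 µM in at least two separate experiments, and results are given ± SEM.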
# [3] = molecular target: T3, Peroxisome proliferator-activated receptor gamma (Homo sapiens, UniProt P37231); assay: Transactivation of human GAL4-fused PPARgamma ligand binding domain transfected in HEK293 cells after 18 hrs by dual luciferase reporter gene assay; format: cell-based
# T3 sequence (P37231 whole entry): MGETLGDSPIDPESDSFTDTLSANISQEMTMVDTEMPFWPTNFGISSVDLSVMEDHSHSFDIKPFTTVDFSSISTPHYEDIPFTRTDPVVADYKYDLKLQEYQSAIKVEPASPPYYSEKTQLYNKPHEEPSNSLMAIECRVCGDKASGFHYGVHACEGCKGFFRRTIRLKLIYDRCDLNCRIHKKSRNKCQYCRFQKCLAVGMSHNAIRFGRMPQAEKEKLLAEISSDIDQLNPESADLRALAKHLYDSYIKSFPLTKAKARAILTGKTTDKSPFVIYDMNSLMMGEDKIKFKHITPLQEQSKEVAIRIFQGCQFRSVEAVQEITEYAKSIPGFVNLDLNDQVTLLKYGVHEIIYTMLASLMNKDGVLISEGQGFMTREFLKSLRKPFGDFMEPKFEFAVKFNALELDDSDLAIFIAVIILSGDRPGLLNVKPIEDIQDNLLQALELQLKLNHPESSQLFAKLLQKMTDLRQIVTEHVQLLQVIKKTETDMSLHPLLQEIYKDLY
# [4] = molecular target: T1, Peroxisome proliferator-activated receptor alpha (Homo sapiens); assay: Transactivation of PPARalpha in human HepG2 cells assessed as increase in CPT1A mRNA expression after 48 hrs by RT-qPCR analysis
Structure (SMILES),%max [1],EC50 ([2]; read-out: EC50),EC50 ([3]; read-out: EC50),EC50 ([2]; hek293),EC50 ([3]; hek293),Activity [4]
CC(C)(Oc1ccc(CCCO)cc1)C(=O)O,181%,30.6 µM,,,Not Active,
CC(C)(Oc1ccc(COc2nc3ccccc3s2)cc1)C(=O)O,125%,44.6 µM,32 µM,,,
CC(C)(Oc1ccc(CCOc2ccc(C(=O)c3ccccc3)cc2)cc1)C(=O)O,,,54.6 µM,Not Active,,
CC(C)(Oc1ccc(COc2ccc(/N=N/c3ccccc3)cc2)cc1)C(=O)O,350%,5.6 µM,,,,
CCc1ccc(CCOc2ccc(CC3SC(=O)NC3=O)cc2)nc1 (configuration not stated) [PIOGLITAZONE],,,,Not Active,,
CC(C)(Oc1ccc(COc2ccc(C(=O)/C=C/c3ccccc3)cc2)cc1)C(=O)O,,,,Not Active,Not Active,
CC(C)(Oc1ccc(CCOc2nc3ccccc3s2)cc1)C(=O)O,169%,18.3 µM,39.3 µM,,,
CC(C)(Oc1ccc(Cl)cc1)C(=O)O [CLOFIBRIC ACID],,,,,Not Active,
CC(C)(Oc1ccc(CCO)cc1)C(=O)O,94%,75.1 µM,,,Not Active,
CC(C)(Oc1ccc(CCCOc2ccc(Oc3ccccc3)cc2)cc1)C(=O)O,,,75.2 µM,Not Active,,

# The remaining lines, values ahead:
%max [1],EC50 ([2]; read-out: EC50),EC50 ([3]; read-out: EC50),EC50 ([2]; hek293),EC50 ([3]; hek293),Activity [4],Structure (SMILES)
100%,45.8 µM,7.9 µM,,,,CC(C)(Oc1ccc(CCCOc2nc3ccccc3s2)cc1)C(=O)O
81%,11.6 µM,12.6 µM,,,,CC(C)(Oc1ccc(CCOc2ccc(/C=C/c3ccccc3)cc2)cc1)C(=O)O
81%,42.8 µM,10 µM,,,,CC(C)(Oc1ccc(CCCOc2ccc(/N=N/c3ccccc3)cc2)cc1)C(=O)O
,,6.9 µM,Not Active,,,CC(C)(Oc1ccc(CCOc2ccc(Oc3ccccc3)cc2)cc1)C(=O)O
118%,64 µM,5.9 µM,,,,CC(C)(Oc1ccc(CCOc2ccc(C(=O)/C=C/c3ccccc3)cc2)cc1)C(=O)O
,,0.8 µM,Not Active,,,CC(C)(Oc1ccc(CCCOc2ccc(C(=O)/C=C/c3ccccc3)cc2)cc1)C(=O)O
119%,34.5 µM,30 µM,,,,CC(C)(Oc1ccc(CO)cc1)C(=O)O
,,5.8 µM,Not Active,,,CC(C)(Oc1ccc(CCCOc2ccc(C(=O)c3ccccc3)cc2)cc1)C(=O)O
156%,40.5 µM,6 µM,,,,CC(C)(Oc1ccc(COc2ccc(/C=C/c3ccccc3)cc2)cc1)C(=O)O
,,0.8 µM,Not Active,,,CC(C)(Oc1ccc(COc2ccc(Oc3ccccc3)cc2)cc1)C(=O)O
,,5.4 µM,Not Active,,,CC(C)(Oc1ccc(COc2ccc(C(=O)c3ccccc3)cc2)cc1)C(=O)O
125%,9.9 µM,0.8 µM,,,,CC(C)(Oc1ccc(CCCOc2ccc(/C=C/c3ccccc3)cc2)cc1)C(=O)O
158%,0.6 µM,1.4 µM,,,Dose-dependent effect,CC(C)(Oc1ccc(CCOc2ccc(/N=N/c3ccccc3)cc2)cc1)C(=O)O
